The subject of assay [1] is HUVEC. The assay is described as follows: Induction of apoptosis in human HUVEC assessed as accumulation at subG1 phase at 0.79 uM incubated for 4 days by flow cytometry (reference value: 15.4 +/- 1.5%). The class given is functional. (In flow cytometry, cells or beads pass a laser one at a time.)
A short description of assay [2]: Inhibition of angiogenesis in chick embryo model assessed as reduction in vessel growth at 26 nM incubated for 24 hrs. It counts as functional, Gallus gallus. The essentials:
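White leghorn eggs incubated at 37.5 °C, 62% humidity. At 70 h, albumen removed and shell windowed. From 75 h, 15 agarose pellets (from a 26 mM DMSO stock in 2% agarose; final concentration 26 nM) placed on the area vasculosa.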

Assay [3] concerns the target T1, Receptor-type tyrosine-protein kinase FLT3 (Homo sapiens, UniProt P36888).
T1 sequence (P36888 whole entry): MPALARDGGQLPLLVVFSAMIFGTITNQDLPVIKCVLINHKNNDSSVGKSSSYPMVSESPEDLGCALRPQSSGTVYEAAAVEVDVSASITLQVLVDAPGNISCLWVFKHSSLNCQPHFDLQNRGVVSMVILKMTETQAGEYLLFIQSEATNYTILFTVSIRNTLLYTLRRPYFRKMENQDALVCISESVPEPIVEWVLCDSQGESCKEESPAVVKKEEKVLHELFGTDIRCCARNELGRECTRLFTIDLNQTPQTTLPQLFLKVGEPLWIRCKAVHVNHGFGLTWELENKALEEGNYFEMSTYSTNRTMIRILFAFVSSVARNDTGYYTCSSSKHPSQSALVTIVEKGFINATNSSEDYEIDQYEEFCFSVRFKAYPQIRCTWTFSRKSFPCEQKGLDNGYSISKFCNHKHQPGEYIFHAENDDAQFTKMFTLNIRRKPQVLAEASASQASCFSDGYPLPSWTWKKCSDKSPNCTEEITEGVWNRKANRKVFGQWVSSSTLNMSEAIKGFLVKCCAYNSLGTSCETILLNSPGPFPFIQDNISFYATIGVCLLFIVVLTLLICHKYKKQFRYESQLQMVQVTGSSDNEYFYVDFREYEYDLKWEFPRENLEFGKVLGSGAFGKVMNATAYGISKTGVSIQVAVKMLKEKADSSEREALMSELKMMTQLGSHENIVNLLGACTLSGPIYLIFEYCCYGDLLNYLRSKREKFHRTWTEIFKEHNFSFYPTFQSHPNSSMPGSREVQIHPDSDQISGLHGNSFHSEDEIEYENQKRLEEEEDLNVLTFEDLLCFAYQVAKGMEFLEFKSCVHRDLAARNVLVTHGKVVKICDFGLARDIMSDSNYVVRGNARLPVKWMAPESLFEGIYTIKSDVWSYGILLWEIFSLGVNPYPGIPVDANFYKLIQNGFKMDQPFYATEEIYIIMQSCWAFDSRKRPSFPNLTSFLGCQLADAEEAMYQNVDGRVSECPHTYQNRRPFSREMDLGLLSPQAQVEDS
The assay is described as follows: Inhibition of FLT3. The essentials:
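Run as an outsourced kinase profiling service (Millipore IC50 Profiler), with the protocol referred to the provider. Gives IC50 values and residual activity at 10 μM test compound. Compounds tested in duplicate.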

Assay [4] deals with HUVEC. The assay is described as follows: Induction of apoptosis in human HUVEC assessed as accumulation at subG1 phase at 2.6 uM incubated for 4 days by flow cytometry (reference value: 15.4 +/- 1.5%). The class given is functional.
Assay [5] concerns HT-29. Kind of assay: Cytotoxic activity against human HT-29 cells assessed as cell viability at 52 uM incubated for 3 days by MTT assay. The conditions noted are these: HT-29, 72 h, read-out: Activity. It counts as functional. The essentials:
(§1)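 MTT viability: exponentially growing cells, 10 000 viable cells/well in RPMI plated overnight, then exposed to test compounds for 3 days (HT-29, Molm-14) or 5 days (Mkn-45) at 37 °C, 5% CO2. MTT added for 4 h, then SDS/HCl solubilization overnight and absorbance read at 562 nm. Viability is expressed relative to untreated cells (100%). Triplicate.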
For orientation: Tetrazolium assays rely on reduction of a dye to a coloured formazan, in cell work by metabolically active cells.

In assay [6] the test system is MKN-45. Kind of assay: Cytotoxic activity against human MKN45 cells assessed as cell viability at 1 uM incubated for 5 days by MTT assay. It counts as functional. The conditions noted are these: MKN-45, 120 h, read-out: Activity. The essentials:
as §1

Assay [7] deals with MKN-45. Kind of assay: Induction of apoptosis in human MKN45 assessed as accumulation at subG1 phase at 5 uM incubated for 7 days by flow cytometry (reference value: 10.9 +/- 3.2%). It counts as functional.
The test system of assay [8] is MKN-45. Kind of assay: Cytotoxic activity against human MKN45 cells assessed as cell viability at 10 uM incubated for 5 days by MTT assay. The class given is functional. As to conditions: MKN-45, 120 h, read-out: Activity. The gist of the method:
as §1

The test system of assay [9] is MKN-45. The assay is described as follows: Cytotoxic activity against human MKN45 cells assessed as cell viability at 20 uM incubated for 5 days by MTT assay. As to conditions: MKN-45, 120 h, read-out: Activity. The class given is functional. The gist of the method: as §1
Assay [10] relates to HT-29. Kind of assay: Cytotoxic activity against human HT-29 cells assessed as cell viability at 7.9 uM incubated for 3 days by MTT assay. As to conditions: HT-29, 72 h, read-out: Activity. The class given is functional. The essentials:
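HT-29 cells in exponential growth were seeded at 10 000 viable cells per well in RPMI and left overnight. They were then exposed to compound for 3 days at 37 °C under 5% CO₂. MTT was added for 4 h, followed by overnight solubilisation in 10% SDS/0.01 M HCl and absorbance at 562 nm. Viability is expressed as % of untreated cells (100%), in triplicate.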

Assay [11] deals with MKN-45. The assay is described as follows: Induction of apoptosis in human MKN45 assessed as accumulation at subG1 phase at 1 uM incubated for 7 days by flow cytometry (reference value: 10.9 +/- 3.2%). It counts as functional.
Assay [12] concerns MKN-45. Kind of assay: Cytotoxic activity against human MKN45 cells assessed as cell viability at 5 uM incubated for 5 days by MTT assay. The class given is functional. The conditions noted are these: MKN-45, 120 h, read-out: Activity. The essentials:
as §1

The subject of assay [13] is MKN-45. The assay is described as follows: Cytotoxic activity against human MKN45 cells assessed as cell viability at 50 uM incubated for 5 days by MTT assay. The class given is functional. As to conditions: MKN-45, 120 h, read-out: Activity. The essentials:
as §1

Assay [14] relates to MKN-45. Kind of assay: Induction of apoptosis in human MKN45 assessed as accumulation at subG1 phase at 10 uM incubated for 7 days by flow cytometry (reference value: 10.9 +/- 3.2%). It counts as functional.
The test system of assay [15] is HT-29. The assay is described as follows: Cytotoxic activity against human HT-29 cells assessed as cell viability at 2.6 uM incubated for 3 days by MTT assay. The class given is functional. As to conditions: HT-29, 72 h, read-out: Activity. The essentials:
as §1

In assay [16] the test system is MKN-45. The assay is described as follows: Induction of apoptosis in human MKN45 assessed as accumulation at subG1 phase at 20 uM incubated for 7 days by flow cytometry (reference value: 10.9 +/- 3.2%). It counts as functional.
The subject of assay [17] is MKN-45. Kind of assay: Cytotoxic activity against human MKN45 cells assessed as cell viability at 0.5 uM incubated for 5 days by MTT assay. The class given is functional. The conditions noted are these: MKN-45, 120 h, read-out: Activity. The essentials: as §1
Assay [18] concerns MKN-45. The assay is described as follows: Induction of apoptosis in human MKN45 assessed as accumulation at subG1 phase at 15 uM incubated for 7 days by flow cytometry (reference value: 10.9 +/- 3.2%). The class given is functional.
In assay [19] the test system is HT-29. Kind of assay: Cytotoxic activity against human HT-29 cells assessed as cell viability at 26 uM incubated for 3 days by MTT assay. The class given is functional. The conditions noted are these: HT-29, 72 h, read-out: Activity. The essentials: as §1
In assay [20] the test system is HT-29. The assay is described as follows: Induction of apoptosis in human HT-29 assessed as accumulation at subG1 phase at 1.18 uM incubated for 7 days by flow cytometry (reference value: 3.4 +/- 0.9%). The class given is functional. The essentials: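 HT-29 cells, 1.5 × 10⁵ per well, plated overnight, then exposed for 7 days to irinotecan at 1.18 μM, alone or with 7.9 μM test compound. Cells were trypsinized and stained for 1 h at 4 °C in PI buffer (sodium citrate, Triton X-100, PI). Sub-G1 fraction measured by flow cytometry (Nicoletti method). Drug-free control used as baseline. Triplicate.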

As usually defined, the IC50 is the concentration that gives 50% inhibition. Low readings indicate inhibition by little substance, high ones a need for much substance.

As to `COc1cc(C2=C(c3c[nH]c4cccnc34)C(=O)NC2=O)cc(OC)c1OC`, the Activity in assay [1] was determined as 14.2%; in [4], 16.3%. Further, the “inhibition (INH)” value in assay [2] is recorded as 10%. The concentration for half-maximal inhibition (IC50) in assay [3] was ≥ 1.5 µM. Also, in [5], the viability at 52 µM is 65.8%.
For the molecule `COc1cc(OC)cc(C2=C(c3c[nH]c4ncccc34)C(=O)NC2=O)c1`, the viability at 1 µM in assay [6] came out at 118%. The Activity in assay [7] is listed as 24.8%; in assay [11], 12.7%; in [14] it was 31.8%; in assay [16], 55.7%; in [18], 45.8%. Also, the viability at 10 µM in assay [8] worked out at 57%. The viability at 20 µM in assay [9] was 62.1%. Also, the viability at 7.9 µM in assay [10] was found to be 49.2%. Besides, the “inhibition (INH)” value in [2] is 25%. Also, the viability at 5 µM in [12] turned out to be 60.4%. In addition, the viability at 50 µM in assay [13] amounted to 59.4%. The viability at 2.6 µM in assay [15] was determined as 54.3%. For the same molecule, the viability at 0.5 µM in assay [17] is 118%. The viability at 26 µM in assay [19] was determined as 43%. Besides, in assay [5], the viability at 52 µM was 40.5%.
With `CCc1c2c(nc3ccc(OC(=O)N4CCC(N5CCCCC5)CC4)cc13)-c1cc3c(c(=O)n1C2)COC(=O)[C@]3(O)CC` [IRINOTECAN], in assay [20], the Activity is 18.3%.

The values are drawn from ChEMBL document CHEMBL2177085 (J Med Chem, 2012).
